Shown are actives, neighbours in structure and some others; about 3.5% of the full set was active somewhere.
MrgX1 allo act: allosterically activates human MrgX1 receptor signaling. AID 588675. 310,000 tested, 0.63% active. Q96LB2. MrgX1-HEK293, Fluo-4 calcium flux, FDSS; hits give high values. B-score at 10 µM;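 active means plate-corrected calcium response at least 3 library SD above typical, normal starting fluorescence, not activating the receptor alone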;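 further: compound read alongside a low EC10 to EC30 dose of BAM8-22 agonist; peak minus trough fluorescence over baseline measured at the second addition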
Target sequence (Q96LB2 whole entry, looked up): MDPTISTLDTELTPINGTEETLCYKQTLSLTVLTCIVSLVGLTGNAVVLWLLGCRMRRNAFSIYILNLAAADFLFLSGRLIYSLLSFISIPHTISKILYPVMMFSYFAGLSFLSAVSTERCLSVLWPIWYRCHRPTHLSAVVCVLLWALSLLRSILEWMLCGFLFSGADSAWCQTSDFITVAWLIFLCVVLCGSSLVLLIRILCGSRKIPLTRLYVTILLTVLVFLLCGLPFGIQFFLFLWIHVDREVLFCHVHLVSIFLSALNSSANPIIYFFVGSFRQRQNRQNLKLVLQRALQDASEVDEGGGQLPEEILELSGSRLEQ
MrgX1 ag: activates human MrgX1 receptor signaling; 310,000 tested, 0.44% active; MrgX1-HEK293 cells, Fluo-4 calcium fluorescence, agonist mode; hits give high values; B-score at 10 µM;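 active means calcium response B-score plate-corrected fluorescence ratio at least 3 library SD, with starting fluorescence B-score inside 5 SD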
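Material: MrgX1-expressing HEK293 cells; input: 15,000 cells per well; doses: test compound given as first of three sequential additions; schedule: overnight plating before 1 h dye loading; technique: Fluo-4 NW calcium-flux fluorescence, kinetic read; evaluation: baseline-normalised fluorescence change ratio, B-scored; control set: plate-wise positive and negative controls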
MrgX1 antag: antagonists of human MrgX1 receptor; Q96LB2; MRGX1-HEK293 calcium flux, Fluo-4, BAM8-22 antagonism; hits give low values; B-score at 10 µM; 310,000 tested, 1.3% active; AID 588676;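 active means calcium-response B-score plate-corrected more than 3 library SD below zero, starting fluorescence within 5 deviations, no agonist response on first addition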;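 further: peak minus trough fluorescence over baseline after final BAM8-22 challenge near maximal dose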
RGS4 pot: RGS4 potentiation or activation. HEK293 M3R/inducible RGS4, carbachol calcium flux Fluo4; hits give low values. B-score at 10 µM. 310,000 tested, 0.92% active. AID 463111;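 active means B-score of the integrated calcium signal more than 4 SD below the library mean, with starting fluorescence not abnormally high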;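 further: negative B-score means reduced calcium response which marks RGS4 activation or potentiation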
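Material: M3R-expressing HEK293 line, RGS4 induced by doxycycline | Schedule: Overnight RGS4 induction, 30 min dye load 37 °C, 20 min compound RT | Measured by: Fluo4 fluorescence kinetic imaging of calcium | Read-out: Integrated calcium ratio converted to B score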
RGS4 inh: human RGS4 inhibition; 310,000 tested, 0.45% active; B-score at 10 µM; P49798; HEK293 M3R/RGS4 inducible, Fluo-4 calcium flux; hits give high values; triggered by carbachol at its EC20;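 active means B-score, a plate-corrected calcium signal, over three deviations above library mean, with baseline fluorescence within five deviations of library mean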;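 further: RGS4 expression induced by doxycycline in cells with stable M3 receptor; B-score is computed from the integrated fluorescence ratio over baseline after carbachol; higher B-score means a larger calcium signal and so more RGS4 inhibition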
RGS4 block valid: validation of RGS4 inhibitors; shares compounds with RGS4 inh; HEK293 M3R/RGS4, carbachol calcium Fluo-4 fluorescence; carbachol added at its EC20; 0 = buffer wells, 100 = carbachol control; calcium response, % at 10 µM; 1,700 tested, 65% active;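 active means duplicate-averaged calcium response above the buffer-only control mean plus 5 SD of those controls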;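 further: integrated fluorescence ratio F max minus min over baseline F0; higher response in RGS4-induced cells means RGS4 inhibition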
RGS4 uninduced: non-induced cell nonspecific activity of RGS4 inhibitors; shares compounds with RGS4 inh; HEK293 M3R non-induced, carbachol calcium Fluo-4; submaximal (EC20) carbachol stimulus; buffer wells 0%, carbachol control wells 100%; activity (percent), % at 10 µM; 1,900 tested, 20% active; AID 493000; call rule not given here;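 further: RGS4 induction absent so cells express M3R without RGS4; higher means more calcium signal and flags a non-specific hit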
RGS4 inh ctr2: second RGS4 inhibitor counter-screen in uninduced cells lacking carbachol. 1,900 tested, 22% active. shares compounds with RGS4 inh. calcium response (agonist-mode artifact), % at 10 µM. HEK293 M3R/RGS4 non-induced, Fluo-4 calcium, no carbachol; normalised: buffer wells 0%, carbachol wells 100%;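 active means duplicate-averaged calcium rise in uninduced cells above buffer wells' mean plus 5 SD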
An asterisk follows results filed as active.

What do the screens show for `OCc1ccc(-c2nn(Cc3ccccc3)c3ccccc23)o1`?
MrgX1 allo act: inactive; MrgX1 ag: inactive; MrgX1 antag: inactive; RGS4 pot: inactive; RGS4 inh: 5.1*; RGS4 block valid: 6.0%*; RGS4 uninduced: inactive; RGS4 inh ctr2: inactive

Results for COc1ccc(NC(=O)CNC(=O)Cn2cnc3sc4c(c3c2=O)CCCC4)cc1OC ?
MrgX1 allo act: inactive; MrgX1 ag: inactive; MrgX1 antag: inactive; RGS4 pot: inactive; RGS4 inh: inactive

Results for O=C(/C=C/NNC(=O)c1ccccc1)c1ccccc1 ?
MrgX1 allo act: inactive; MrgX1 ag: inactive; MrgX1 antag: inactive; RGS4 pot: inactive; RGS4 inh: inactive; RGS4 uninduced: inactive; RGS4 inh ctr2: inactive

What do the screens show for `CCN(CC)C(=O)NC(c1ccc(C)c(F)c1)C(Cl)(Cl)Cl` (stereo not drawn)?
MrgX1 allo act: inactive; MrgX1 ag: inactive; MrgX1 antag: inactive; RGS4 pot: inactive; RGS4 inh: inactive

Results for Cc1ccc(NC(=O)c2sc3ncn(CC(=O)N4CCOCC4)c(=O)c3c2C)c(Br)c1 ?
MrgX1 allo act: inactive; MrgX1 ag: inactive; MrgX1 antag: inactive; RGS4 pot: inactive; RGS4 inh: inactive

Results for O=c1c2ccccc2nc2n1CCS2(=O)=O ?
MrgX1 allo act: inactive; MrgX1 ag: inactive; MrgX1 antag: inactive; RGS4 pot: inactive; RGS4 inh: 6.2*; RGS4 block valid: 26%*; RGS4 uninduced: inactive; RGS4 inh ctr2: inactive

How did CCOc1ccc(CNC(=O)CCS(=O)(=O)c2ccc3c(c2)NC(=O)CO3)cc1OC do in these assays?
MrgX1 allo act: inactive; MrgX1 ag: inactive; MrgX1 antag: inactive; RGS4 pot: inactive; RGS4 inh: inactive

How did COc1ccc(N(CC(=O)Nc2cc(C)ccc2C)S(=O)(=O)c2c(C)[nH]c(=O)[nH]c2=O)cc1 do in these assays?
MrgX1 allo act: inactive; MrgX1 ag: inactive; MrgX1 antag: inactive; RGS4 pot: inactive; RGS4 inh: inactive

Results for O=C(O)c1ccc(N/N=C/c2ccc(-c3ccccc3)cc2)cc1 ?
RGS4 pot: inactive; RGS4 inh: inactive

How did CCOC(=O)[C@@H]1[C@H]2COc3ccccc3[C@H]2N2C(=O)N(c3cccc(Cl)c3)C(=O)[C@@]12C do in these assays?
MrgX1 allo act: inactive; MrgX1 ag: inactive; MrgX1 antag: inactive; RGS4 pot: inactive; RGS4 inh: 6.5*; RGS4 block valid: 36%*; RGS4 uninduced: 32%*; RGS4 inh ctr2: inactive

What do the screens show for `Cc1cc(C)c2cc3c(N)c(C(=O)N4CCOCC4)sc3nc2c1`?
MrgX1 allo act: inactive; MrgX1 ag: inactive; MrgX1 antag: inactive; RGS4 pot: inactive; RGS4 inh: inactive

What do the screens show for `CCCNC(=O)c1nnsc1S(=O)c1ccc(Cl)cc1` (stereo not drawn)?
RGS4 pot: inactive; RGS4 inh: 7.2*; RGS4 block valid: 12%*; RGS4 uninduced: inactive; RGS4 inh ctr2: 22%*
